Assay results as given in publication PMC6391190 (Pharmacological research, 2019).
Where “and” joins values, the source holds several entries; their conditions need not be identical. Equal entries are not always repeated. Entries after “also recorded” stand apart in the source; their conditions may differ.

How the values were obtained:
BCRP [1] = test: qPCR of BCRP mRNA in BeWo trophoblast cells; assay type: cell-based, human; settings: for inhibition of AEA-mediated down-regulation of BCRP mRNA: 0.1 μM, co-treatment with AEA 10 μM; for reversal of the effects of AEA on BCRP: SB366791 1 μM, GW6471 5 μM, GW9662 5 μM, PD98059
BCRP [2] = test: Hoechst 33342 transport; assay type: cell-based, human
BCRP [3] = test: qPCR of BCRP mRNA in human term placental explants; assay type: cell-based; settings: AEA 1 μM, 24 h
Outline: (§1)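 Term placental explants were cultured 24 h with AEA (1 μM, 0.05% ethanol final), replenished after 12 h. Explants were snap-frozen and homogenized in RNAzol (bead homogenizer, 4 min, 40 Hz). Reverse transcription used 1000 ng RNA with random primers and MultiScribe (25°C 10 min, 37°C 120 min, 85°C 5 min), then qPCR. Values are means of 3 placentas (3-6 samples each) ± SE.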

[4] = tested on: syncytialization-related genes (hCGα, syncytin-1, syncytin-2); test: qPCR of syncytialization-related genes in human term placental explants; assay type: cell-based
Outline: as §1

BCRP [5] = test: Western blot of BCRP protein in human term placental explants; assay type: cell-based; settings: AEA 1 μM, 24 h, densitometry
[6] = tested on: syncytialization markers (hCGβ, syncytin-2, syncytin-1, hCGα); test: qPCR of syncytialization markers in BeWo trophoblast cells; assay type: cell-based, human
Outline: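 BeWo cells took AEA (ethanol vehicle) either at 10 μM over a time course (including 18, 24 and 48 h, with time-matched vehicle controls) or at 0.01-10 μM for 24 h. Cells were scraped into RNAzol and homogenized. Reverse transcription used 1000 ng RNA with random primers (25°C 10 min, 37°C 120 min, 85°C 5 min), followed by qPCR; mean ± SE, n = 4.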

BCRP [7] = test: Western blot of BCRP protein in BeWo cells; assay type: cell-based, human; settings: AEA 10 μM, 24 h
Outline: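 BeWo cells exposed 24 h to AEA (10 μM) or vehicle; AEA was dissolved in ethanol. Cells were lysed in 20 mM Tris-HCl, 150 mM NaCl, 5 mM EDTA, 1% Triton X-100 with protease inhibitor cocktail. Western blotting detected BCRP at 72 kDa, with β-actin (42 kDa) as the loading control. Densitometry was performed.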

BCRP [8] = test: Zearalenone transport with HPLC measurement in BeWo cells; assay type: cell-based, human; settings: for percent efflux of zearalenone: BeWo
BCRP [9] = test: BODIPY-glyburide Transwell transport across BeWo monolayers; assay type: cell-based, human; settings: for reduction of transepithelial transport of BODIPY-glyburide: after 2 h
intracellular cAMP = test: Measurement of intracellular cAMP; assay type: cell-based, human; settings: 1 h, BeWo
CREB = test: Western blot of CREB phosphorylation in BeWo cells; assay type: cell-based, human; settings: 1 h
BCRP promoter = test: ChIP of p-CREB binding to the BCRP promoter in BeWo cells; assay type: cell-based, human; settings: 1 h
human placental explants = test: Morphology of placental explants; assay type: cell-based; settings: anandamide treatment; data not shown
BeWo cells [10] = tested on: BeWo cells
BeWo cells [11] = settings: for effect alone on BeWo cell viability: AEA 10 μM or Ko143 1 μM alone, data not shown
[12] = cited from earlier work
[13] = AEA 1 μM, 24 h, human term placental explants
[14] = forskolin 50 μM, 24h, data not shown

Nc1ncnc2c1nc(Br)n2[C@@H]1O[C@@H]2COP(=O)(O)O[C@H]2[C@H]1O [8-Br-cAMP]
attenuation of AEA down-regulation of BCRP expression and efflux activity (BCRP [1]; 8-Br-cAMP 1 mM, 24 h with AEA 10 μM, 24 h, BeWo): abrogated; also recorded: completely attenuated
prevention of AEA lowering of Hoechst 33342 efflux (BCRP [2]; 8-Br-cAMP 1 mM with AEA 10 μM, 24 h, BeWo): completely prevented
effect itself on Hoechst 33342 transport (BCRP [2]; 8-Br-cAMP 1 mM, 24 h, BeWo): no effect

CCCCC/C=C\C/C=C\C/C=C\C/C=C\CCCC(=O)NCCO [AEA, anandamide]
reduction of BCRP mRNA expression (BCRP [3]): 46%
reduction of hCGα mRNA expression [4, 13]: 48%
reduction of syncytin-1 mRNA expression [4, 13]: 25%
syncytin-2 mRNA expression ([4]; AEA treatment of placental explants, data not shown): unchanged
down-regulation of BCRP protein (BCRP [5]): 30%
lowering of hCGβ mRNA expression ([6]; AEA 0.01 μM, 24 h, BeWo): 71%
lowering of syncytin-2 mRNA expression ([6]; AEA 1 μM, 24 h, BeWo): 40%
decrease of hCGβ mRNA expression ([6]; AEA 10 μM, 18 and 24 h, BeWo): 40-50%
decrease of syncytin-2 mRNA expression ([6]; AEA 10 μM, 18 and 24 h, BeWo): 40-50%
expression of syncytin-1 or hCGα mRNAs ([6]; BeWo cells, data not shown): did not alter
time of maximal reduction of BCRP mRNA (BCRP [1]; AEA 10 μM, BeWo, return to control levels by 48 h): 24 h
lowest concentration at which repression of BCRP was observed (BCRP [1]; BeWo cells): 10 nM
decrease of BCRP mRNA expression (BCRP [1]; all AEA concentrations between 0.01 μM and 10 μM, 24 h, BeWo): 30-50%
BCRP protein expression (BCRP [7]): reduced protein expression
effect on ability of BeWo cells to efflux Hoechst 33342 (BCRP [2]; AEA 10 μM present during uptake and efflux phase (untreated cells)): did not impact
BCRP efflux activity (percent efflux of Hoechst 33342) (BCRP [2]; AEA 10 μM, 24 h pre-treatment, BeWo): 15%
percent efflux of zearalenone (BCRP [8]; AEA 10 μM, 24 h): 33%
reduction of transepithelial transport of BODIPY-glyburide (BCRP [9]; AEA 10 μM, 24 h): 20%
basal intracellular levels of cAMP (intracellular cAMP; AEA 10 μM, control 34.8): 12.4 pmol/mg protein
intracellular levels of cAMP (intracellular cAMP; forskolin 50 μM + AEA 10 μM): 8,250 pmol/mg protein
forskolin-induced phosphorylation of CREB (CREB; AEA 10 μM co-treated with forskolin 50 μM): completely inhibited; also recorded: abolished
p-CREB relative to total CREB protein (CREB; AEA 10 μM): no p-CREB was detected
decrease of p-CREB binding to the BCRP promoter (BCRP promoter; AEA 10 μM): 68%
changes to the morphology of the explants (human placental explants): did not induce any visible changes
reduction in the intracellular concentration of AEA (BeWo cells [10]; human, 30 min, 100 nM): 44%
effect alone on BeWo cell viability (BeWo cells [11]): Neither Ko143 nor AEA alone affected
half-life in vivo [12]: < 5 min

COc1ccc(C(=O)c2c(C)n(CCN3CCOCC3)c3cc(I)ccc23)cc1 [AM630]
inhibition of AEA-mediated down-regulation of BCRP mRNA (BCRP [1]; 24 h, BeWo): abrogated; also recorded: completely inhibited

COc1cc(CNC(=O)CCCC/C=C/C(C)C)ccc1O [Capsaicin]
effect on BCRP expression (BCRP [1]; capsaicin 1 μM, 24 h, BeWo, data not shown): no effect

CCC(=O)NC[C@H](Cc1ccc(OCCc2nc(-c3ccccc3)oc2C)cc1)N/C(C)=C\C(=O)c1ccc(C(F)(F)F)cc1 [GW6471]
reversal of the effects of AEA on BCRP (BCRP [1]; BeWo, data not shown): none of these chemicals reversed the effects of AEA

O=C(Nc1ccccc1)c1cc([N+](=O)[O-])ccc1Cl [GW9662]
reversal of the effects of AEA on BCRP (BCRP [1]; BeWo, data not shown): none of these chemicals reversed the effects of AEA

CCOc1ccc(-c2nc3ccc(-c4nc5ccc(N6CCN(C)CC6)cc5[nH]4)cc3[nH]2)cc1 [Hoechst 33342]
percent efflux of Hoechst 33342 taken up (BCRP [2]; vehicle-treated/control BeWo cells, Hoechst 33342 5 μM): 35% and 33%

COc1ccc2c3c([nH]c2c1)[C@H](CC(C)C)N1C(=O)[C@H](CCC(=O)OC(C)(C)C)NC(=O)[C@@H]1C3 [Ko143]
BCRP efflux activity (percent efflux of Hoechst 33342) (BCRP [2]; Ko143 1 μM present during assay, BeWo): 8%
percent efflux of zearalenone (BCRP [8]; Ko143 1 μM): 49%
reduction of transepithelial transport of BODIPY-glyburide (BCRP [9]; Ko143 1 μM, present during assay): 32%
effect on AEA retention (BeWo cells [10]; Ko143 1 μM, 3H-AEA 100 nM, BeWo): had no impact
effect alone on BeWo cell viability (BeWo cells [11]): Neither Ko143 nor AEA alone affected

COc1cccc(-c2cc(=O)c3ccccc3o2)c1N [PD98059]
reversal of the effects of AEA on BCRP (BCRP [1]; BeWo, data not shown): none of these chemicals reversed the effects of AEA

COc1cccc(NC(=O)/C=C/c2ccc(Cl)cc2)c1 [SB366791]
reversal of the effects of AEA on BCRP (BCRP [1]; BeWo, data not shown): none of these chemicals reversed the effects of AEA

C[C@H]1CCCC(=O)CCC/C=C/c2cc(O)cc(O)c2C(=O)O1 [ZLN, zearalenone]
percent efflux of accumulated zearalenone (BCRP [8]; vehicle-treated BeWo cells, zearalenone 50 μM): 71%

C=C[C@@]1(C)CC(=O)[C@]2(O)[C@@]3(C)[C@@H](O)CCC(C)(C)[C@@H]3[C@H](O)[C@H](OC(C)=O)[C@@]2(C)O1 [forskolin]
inhibition of AEA-mediated reduction of BCRP transcription (BCRP [1]; [14]): partially inhibited
effect on AEA-mediated reduction of Hoechst 33342 efflux (BCRP [2]; [14]): had no effect
intracellular levels of cAMP (intracellular cAMP; forskolin 50 μM): 12,800 pmol/mg protein
CREB phosphorylation (CREB; forskolin 50 μM): consistently increased
reduction in p-CREB binding to the BCRP promoter (BCRP promoter; co-treatment with AEA 10 μM and forskolin 50 μM): 12%

Cc1c(C(=O)NN2CCCCC2)nn(-c2ccc(Cl)cc2Cl)c1-c1ccc(Cl)cc1 [rimonabant]
inhibition of AEA-mediated down-regulation of BCRP mRNA (BCRP [1]; 24 h, BeWo): only partially inhibited

C[C@H]1CCC[C@H](O)CCCCCc2cc(O)cc(O)c2C(=O)O1 [α-ZRN, α-zearalanol]
LC50 values, AEA (BeWo cells [11]; human): 27.4 ± 9.1 µM
LC50 values, Ko143 (BeWo cells [11]; human): 36.0 ± 10.1 µM

Lucifer yellow
percent of Lucifer yellow rejection (BCRP [9]; Lucifer yellow 20 μM, BeWo monolayer integrity): 95.3 ± 3.7%
